The values below come from PubChem BioAssay AID602138 (Broad Institute, 2011).

Calls of active or inactive are those of the source. No rule for the calls is given here.

The nature of this test: cholesterol efflux inhibition via mutant SR-BI C384S, dose response, mechanism study for SR-BI HDL uptake inhibitor project, cell-based, ldlA CHO, [3H]cholesterol, dry powder (AID 602138). The note with it: ldlA CHO cells mSR-BI C384S, [3H]cholesterol efflux to HDL; at 25 µM (top of the series). The gist of the method:
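Test system: ldlA CHO cells carrying mutant Cys384S SR-BI, [3H]cholesterol-prelabelled | Medium: HEPES-buffered pH 7.4 assay medium with 0.5% fatty acid-free BSA | Probe or stimulus: HDL as cholesterol acceptor, 100 µg/mL final | Times: 1 h compound pre-exposure at 37 °C, 2 h efflux | Detection: Liquid scintillation counting of medium and Triton cell lysate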

For the compound `COCC(=O)N1CCc2cc(-c3csc(NC(=O)c4cc(OC)cc(OC)c4)n3)ccc21`, the efflux, lower = inhibition was 6.26% (active).
With `C[C@H](C(=O)NC1CCCC1)N(C(=O)Cn1nnc(-c2ccc3c(c2)OCO3)n1)C1CCCCC1`, the efflux, lower = inhibition is 5.73% (active).
